SUMO HTRF inh – blocks human SUMOylation mediated by UBC9; HTRF SUMOylation assay, SAE1/SAE2 + UBC9, in vitro; inhibition, % at 35 µM; 290,000 compounds, 0.36% hits; in the data active = inhibition above about 50%, passing the limit was not always enough
pCIP destab – lowers stability of the mouse p/CIP coactivator protein. F442A p/CIP-EGFP cells, EGFP fluorescence, 16 h. decrease of EGFP signal, % at 10 µM. 290,000 compounds, 0.01% hits. AID 1984;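 active = EGFP signal decrease of at least 30% at 10 µM or well 3 SD below plate mean, unless failing retest; inactive = the rest, including hits failing retest or dose response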
IMP-1 inh-1 – inhibitors of Pseudomonas aeruginosa IMP-1 metallo-beta-lactamase; 290,000 compounds, 0.45% hits; purified IMP-1, nitrocefin hydrolysis, epi-absorbance fluorescence; inhibition, % at 5.6 µM; AID 1556;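 active = inhibition above the mean plus 3 SD of all compounds in the same screening run, cut at about 4.5% in these data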;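 also: 0% = IMP-1 with DMSO and 100% = DMSO wells lacking enzyme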
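Test system: recombinant IMP-1 enzyme, purified / Medium: HEPES buffer pH 7.1 with ZnSO4 and Brij 35 / Doses: single dose, 5.6 µM / Times: 25 °C, 15 min preincubation, 25 min reaction / Detection: Epi-absorbance via hydrolysed-nitrocefin quenching of white-plate fluorescence, 480/530 nm, EDTA stop / Evaluation: percent inhibition from optical density relative to buffer-blank wells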
VIM-2 inhibitor – inhibitors of Pseudomonas aeruginosa VIM-2 metallo-beta-lactamase; purified VIM-2, nitrocefin hydrolysis, epi-absorbance fluorescence; inhibition, % at 5.6 µM; 290,000 compounds, 0.89% hits;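 active = inhibition above the mean of all tested compounds plus 3 SD, cutoff set per screening run, cut at about 7.5% in these data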;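 also: red hydrolysis product quenches plate fluorescence so inhibitors raise well fluorescence; 0% = enzyme with DMSO and 100% = DMSO without enzyme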
Fh CTSL1 inh – cathepsin L1 inhibition, PFM18AAP counter-screen. AID 1906. recombinant F. hepatica cathepsin L1, Z-Leu-Arg-MCA fluorescence. inhibition, % at 5.96 µM. 300,000 compounds, 0.49% hits;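 active = inhibition above the mean of all tested compounds plus 3 SD, set per screening campaign, cut at about 17% in these data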;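 also: 0% = plate median of test compound wells and 100% = 1 µM Z-Phe-Ala-diazomethylketone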
T cell modulator – modulates CD8 T cell binding to vesicles; response (vesicle binding), % at 7 µM; 330,000 compounds, 0.068% hits; 2C CD8+ T cell-vesicle binding, flow cytometry; active compounds read low; AID 2052;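 active = response, share of CD8 T cells binding vesicles, and their 90th percentile fluorescence all below set limits, cut at about 80% in these data, passing the limit was not always enough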;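 also: values below 100% mean blocked vesicle binding to the CD8+ T cells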
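material = purified 2C TCR transgenic mouse naive CD8+ T cells | controls = Unloaded micro-vesicles (low), QL9 vesicles with 0.7% DMSO (high) | detection = cytometric PE anti-B7-1 and Alexa647 anti-CD8 signals after 1% paraformaldehyde fixation | incubation = binding step 1.5 h, 37 °C, antibody labelling 20 min, ice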
IMP-1 inh-2 – IMP-1 inhibition, counter-screen for VIM-2 inhibitors | 1,300 tested, under 10 active | shares compounds with VIM-2 inhibitor | purified IMP-1, nitrocefin hydrolysis, epi-absorbance fluorescence | inhibition, % at 5.6 µM; call rule not given here;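 also: 0% = enzyme with vehicle and 100% = vehicle without enzyme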
VIM-2 FRET ctr – VIM-2 FRET inhibition, artifact counter-screen. shares compounds with VIM-2 inhibitor. purified VIM-2, CCF2 FRET substrate hydrolysis. inhibition, % at 5.6 µM. 1,300 compounds, 23% hits;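 active = inhibition above the mean of all tested compounds plus 3 SD, cut at about 19% in these data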;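 also: 0% = VIM-2 plus DMSO and 100% = no enzyme wells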
TEM-1 inh – selectivity counter-screen for VIM-2 inhibitors: E. coli TEM-1 inhibitors | shares compounds with VIM-2 inhibitor | Purified TEM-1, nitrocefin hydrolysis, epi-absorbance fluorescence | inhibition, % at 5.6 µM | 1,300 compounds, 3% hits;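 active = inhibition above that campaign's mean inhibition plus 3 SD, cut at about 0.46% in these data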;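 also: 0% = TEM-1 with DMSO and 100% = TEM-1 with 100 µM potassium clavulanate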
VIM-2 inh conf – confirmation of P. aeruginosa VIM-2 metallo-beta-lactamase inhibitors; shares compounds with VIM-2 inhibitor; purified VIM-2, nitrocefin hydrolysis, epi-absorbance; inhibition, % at 5.6 µM; 1,300 compounds, 96% hits;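 active = inhibition of the VIM-2 beta-lactamase enzyme above about 11% from the earlier first-round screen, limit read from the data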;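 also: 0% = VIM-2 with DMSO and 100% = buffer wells without enzyme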
* marks the source's active call; other numbers are inactive results; i = inactive; / = no result given. Only some compounds are listed: those with a hit (about 1.9% of all), similar ones and a draw of the others.

SMILES | SUMO HTRF inh | pCIP destab | IMP-1 inh-1 | VIM-2 inhibitor | Fh CTSL1 inh | T cell modulator | IMP-1 inh-2 | VIM-2 FRET ctr | TEM-1 inh | VIM-2 inh conf
CN1CCN(S(=O)(=O)c2cccc3nsnc23)CC1 | 19 | -13 | -2 | 1 | 5 | 202 | / | / | / | /
COc1cccc(-c2c(C(=O)N/N=C/c3ccc(C)o3)nnn2-c2nonc2N)c1 | 12 | -18 | 0 | -2 | 3 | 381 | / | / | / | /
NS(=O)(=O)OCC1CCCCC1 | -21 | 4 | -1 | -1 | -2 | 549 | / | / | / | /
Cc1ccccc1C(=O)c1cccn1CC(=O)O | -8 | 1 | -3 | 38* | -2 | 288 | -2 | 57* | 1.3* | 43*
COc1ccc(Cl)cc1NC(=O)CN(C)C(=O)c1sccc1-c1ccccc1 | / | / | / | / | / | 552 | / | / | / | /
CC1(c2ccc3ccccc3c2)NC(=O)N(CC(=O)N2CCN(c3ccccc3O)CC2)C1=O (stereo not given) | 4 | -6 | -3 | -2 | -2 | 158 | / | / | / | /
ClC(Cl)(Cl)c1nc(N/N=C/c2ccncc2)c2ccccc2n1 | 30 | -2 | -4 | 34* | 0 | 263 | -3 | -4 | -6 | 65*
COCCNc1cc(C)c(C#N)c2nc3ccccc3n12 | 26 | 0 | 0 | 26* | 0 | 134 | -3 | -10 | -6 | 39*
Cc1ccc(C)c(NC(=O)CSc2nnc(C)c(=O)n2N)c1 | 9 | -6 | -4 | -3 | -3 | 265 | / | / | / | /
Cc1cc(OCCCn2ccnc2)ccc1[N+](=O)[O-] | 4 | 3 | -1 | 28* | -2 | 252 | -2 | -8 | -6 | 39*
O=C(CCCc1ccccc1)Nc1ccc(S(=O)(=O)N2CCOCC2)cc1 | 10 | 0 | -2 | -1 | 1 | 155 | / | / | / | /
CC1=NN(c2ccccc2)C(=O)C1N=Nc1ccc(C)cc1 (stereo not given) | 7 | 4 | -1 | 3 | -2 | 233 | / | / | / | /
CCC(CO)Nc1ccc(-c2n[nH]c(=O)c3ccccc23)cc1[N+](=O)[O-] (stereo not given) | -7 | 4 | -2 | 22* | 5 | 275 | -4 | -4 | -8 | 32*
O=C(COc1ccc2c3c(c(=O)oc2c1)CCCC3)NCc1ccncc1 | 8 | -9 | -1 | 35* | -5 | 458 | -1 | 2 | 3.2* | 47*
C=CCNC(=O)C1CCN(S(=O)(=O)c2ccc3ccccc3c2)CC1 | 9 | 2 | -3 | -2 | -1 | 213 | / | / | / | /
CCOC(=O)c1cc2occc2n1Cc1c(F)cccc1Cl | 5 | 1 | -1 | -3 | 1 | 212 | / | / | / | /
Cc1cc(NS(=O)(=O)c2ccc(NC(=O)Cc3ccc([N+](=O)[O-])cc3)cc2)nc(C)n1 | / | / | / | / | / | 394 | / | / | / | /
O=C(OCC(=O)N1CCCC1)c1c(Cl)ccc(Cl)c1Cl | 13 | -2 | -3 | -6 | 2 | 320 | / | / | / | /
N#Cc1nc(-c2ccccc2)oc1NCCCn1ccnc1 | 26 | -2 | -5 | 26* | 3 | 377 | -3 | -11 | -6 | 45*
CN1CCN(Cc2cc(=O)oc3cc4c(cc23)CCC4)CC1 | 27 | -19 | -3 | 18* | -2 | 288 | -4 | 1 | -6 | 30*
CC(C)(C)C(=O)Nc1nnc(SCC(=O)NCc2cccs2)s1 | 23 | -6 | -2 | 56* | -2 | 682 | -3 | 79* | -6 | 61*
CCN1CCN(c2cc3c(nn2)Oc2ccccc2N3C)CC1 | 43 | 2 | -4 | 13* | -3 | 224 | -3 | 11 | -8 | 25*
O=C(COc1ccc2c3c(c(=O)oc2c1)CCC3)NCC(O)c1ccccc1 (stereo not given) | 4 | -5 | -1 | 14* | -1 | 587 | -2 | -2 | -6 | 23*
CN1CCN(c2nc(-c3ccccc3)c3cc(Cl)ccc3n2)CC1 | 17 | -18 | -4 | 4 | 5 | 234 | / | / | / | /
CC1CCC2(CC1)NC(=O)N(CC(=O)N1c3ccccc3CC1C)C2=O (stereo not given) | / | / | / | / | / | 276 | / | / | / | /
CCC(CO)Nc1ccc(-c2nn(C)c(=O)c3ccccc23)cc1[N+](=O)[O-] (stereo not given) | 4 | -12 | -1 | 25* | 5 | 237 | -4 | -2 | -8 | 45*
O=C(OCC(=O)N1CCN(C(=O)COC(=O)c2ccc(O)cc2O)CC1)c1ccc(O)cc1O | / | / | / | / | -6 | 189 | / | / | / | /
O=C(NCc1ccco1)c1cnn2c(C(F)(F)F)cc(-c3ccccc3)nc12 | 5 | 11 | -3 | 1 | 0 | 557 | / | / | / | /
Cn1c2ccccc2c(=O)c2ccc(C#CC3(N)CCCCC3)cc21 | 16 | -16 | -3 | 28* | -2 | 347 | -3 | 0 | -10 | 39*

Bioassay records: PubChem BioAssay, several laboratories
